Experimental data taken from ChEMBL document CHEMBL4428057, “Discovery, Synthesis, and Evaluation of 2,4-Diaminoquinazolines as a Novel Class of Pancreatic β-Cell-Protective Agents against Endoplasmic Reticulum (ER) Stress” (J Med Chem, 2016).
Active and inactive are the calls of the source.

Tests used:
[1] = tested on: INS1; test: Protection against tunicamycin induced endoplasmic reticulum stress in rat INS-1 cells assessed as increase in cell viability at 2.5 to 20 uM after 72 hrs by MTT assay; type: functional, cell-based
Procedure, shortened: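 INS-1 cells at 3×10^3/well in 384-well plates treated with Tm 0.1 µg/mL ± compound or DMSO for 72 h. MTT reagent for 3 h at 37 °C, crystal-dissolving solution for 4 h, absorbance at 570 nm. Means of 3 replicate wells, representative of 3 experiments, SD.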

[2] = tested on: Beta-TC6; test: Protection against tunicamycin induced endoplasmic reticulum stress in mouse BetaTC6 cells assessed as increase in cell viability after 72 hrs by CellTiter-Glo assay; type: functional, cell-based
Procedure, shortened: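 βTC6 cells (DMEM, 15% FBS) seeded at 3×10^3/well in 384-well plates with Tm 0.25 µg/mL ± compound or DMSO for 72 h. Viability by CellTiter-Glo (ATP luminescence) or MTT: 3 h with reagent at 37 °C, then 4 h with crystal-dissolving solution, absorbance at 570 nm. 3 replicate wells, 3 experiments.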

[3] = tested on: INS1; test: Protection against tunicamycin induced endoplasmic reticulum stress in rat INS-1 cells assessed as increase in cell viability at 20 uM after 24 hrs by live-cell phase-contrast image analysis; type: functional, cell-based
Procedure, shortened: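 INS-1 cells treated with or without Tm 0.1 µg/mL in the presence of compound 20 µM or DMSO for 24 h; live-cell phase-contrast images acquired at 10× magnification.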

[4] = tested on: INS1; test: Suppression of tunicamycin impaired glucose-stimulated insulin secretion in rat INS-1 cells at 10 to 20 uM preincubated for 24 hrs followed by 25 mM glucose addition for 1 hr by ELISA; type: functional, cell-based
Procedure, shortened: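 INS-1 cells in 96-well plates given Tm 0.1 µg/mL plus compound for 24 h, preincubated 1 h in KRBH (pH 7.4, 2% BSA) with 2.5 mM glucose, then 1 h in 2.5 or 25 mM glucose. Secreted insulin by ELISA, corrected for total protein (Bradford); 2.5 mM glucose without Tm set to 1.0.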

[5] = target: T1, Eukaryotic translation initiation factor 2-alpha kinase 3 (Rattus norvegicus) (UniProt Q9Z1Z1); test: Inhibition of PERK pathway in rat INS-1 cells assessed as reduction in tunicamycin induced CHOP mRNA levels at 20 uM after 2 to 24 hrs by qRT-PCR method; type: cell-based
T1 sequence (whole entry): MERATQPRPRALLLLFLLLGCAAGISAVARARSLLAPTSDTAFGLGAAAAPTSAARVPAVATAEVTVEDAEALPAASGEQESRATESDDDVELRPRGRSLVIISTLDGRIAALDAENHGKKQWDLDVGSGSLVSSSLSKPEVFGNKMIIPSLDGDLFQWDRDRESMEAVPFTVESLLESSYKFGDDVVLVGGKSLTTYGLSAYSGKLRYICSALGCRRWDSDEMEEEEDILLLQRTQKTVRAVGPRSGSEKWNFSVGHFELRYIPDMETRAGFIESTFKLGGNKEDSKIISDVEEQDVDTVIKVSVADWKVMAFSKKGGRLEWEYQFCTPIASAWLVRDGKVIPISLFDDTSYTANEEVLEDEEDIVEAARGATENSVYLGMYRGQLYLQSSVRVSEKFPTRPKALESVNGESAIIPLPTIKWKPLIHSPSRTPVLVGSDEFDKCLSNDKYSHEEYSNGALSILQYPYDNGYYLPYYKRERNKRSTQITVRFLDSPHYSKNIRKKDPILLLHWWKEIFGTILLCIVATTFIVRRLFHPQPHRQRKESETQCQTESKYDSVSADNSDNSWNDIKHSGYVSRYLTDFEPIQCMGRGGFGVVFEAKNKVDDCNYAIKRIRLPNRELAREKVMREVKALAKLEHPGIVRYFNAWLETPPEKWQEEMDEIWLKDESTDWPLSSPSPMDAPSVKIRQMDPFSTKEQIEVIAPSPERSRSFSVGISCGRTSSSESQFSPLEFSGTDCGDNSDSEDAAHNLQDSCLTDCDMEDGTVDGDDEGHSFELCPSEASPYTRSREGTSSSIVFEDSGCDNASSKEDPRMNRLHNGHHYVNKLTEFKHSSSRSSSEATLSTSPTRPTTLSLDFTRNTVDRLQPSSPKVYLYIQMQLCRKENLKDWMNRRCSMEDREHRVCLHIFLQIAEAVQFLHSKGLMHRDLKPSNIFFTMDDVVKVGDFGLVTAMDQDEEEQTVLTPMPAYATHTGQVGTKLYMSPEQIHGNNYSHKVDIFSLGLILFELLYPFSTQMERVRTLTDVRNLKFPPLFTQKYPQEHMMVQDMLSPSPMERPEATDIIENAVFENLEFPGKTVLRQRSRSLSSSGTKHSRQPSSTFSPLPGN
Procedure, shortened: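 ATF4 or CHOP mRNA measured by qRT-PCR in INS-1 cells treated with Tm 0.1 µg/mL ± compound 20 µM or DMSO for the indicated times. Expressed as fold-increase over untreated control; means of 3 replicate wells, representative of 3 independent experiments, SD.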

[6] = target: T1, Eukaryotic translation initiation factor 2-alpha kinase 3 (Rattus norvegicus); test: Inhibition of PERK pathway in rat INS-1 cells assessed as reduction in tunicamycin induced CHOP protein levels at 20 uM after 2 to 24 hrs by Western blot analysis; type: cell-based
Procedure, shortened: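 Western blots of INS-1 cells (8×10^5/60-mm dish) treated with Tm 0.1 µg/mL ± compound 20 µM or DMSO for the indicated times. Lysates with EDTA and phosphatase inhibitors; 20 µg protein on 7% SDS-PAGE, PVDF. Primary antibodies at 1:1000 against ATF4, CHOP, cleaved caspase 3 or PARP; α-tubulin loading control; HRP secondaries. Representative of 3 experiments.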

[7] = tested on: Pancreatic beta cell; test: Suppression of tunicamycin impaired glucose-stimulated insulin secretion in human Beta cells at 10 to 20 uM preincubated for 48 hrs followed by glucose addition for 1 hr by ELISA; type: functional, cell-based
Procedure, shortened: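 Human islets (50 of equal size) in 96-well plates given Tm 1 µg/mL plus compound for 48 h, preincubated 1 h in KRBH (pH 7.4) with 2.5 mM glucose, then stimulated 1 h with 2.5 or 20 mM glucose. Secreted insulin by human insulin ELISA, normalized to total protein by Bradford.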

COc1ccc(CNc2nc(N3CCCCC3CO)nc3ccccc23)cc1 (racemic)
active: Activity [1] | Activity [2] Dose-dependent effect | Activity [3] | Activity [4] | inhibition [5] | inhibition [6] | Activity [7]
